Data taken from ChEMBL document CHEMBL4765243, “Discovery of Novel Bromophenol-Thiosemicarbazone Hybrids as Potent Selective Inhibitors of Poly(ADP-ribose) Polymerase-1 (PARP-1) for Use in Cancer” (J Med Chem, 2019).
The source made the active and inactive calls. The calls are words filed in the database; no cut-off is given here.

Tests used:
[1] = Cytotoxicity against human HL7702 cells assessed as cell growth inhibition at 20 uM incubated for 48 hrs by MTT assay relative to control; type: cell-based; details: HL7702 (L02) cells
[2] = target: T1, Poly [ADP-ribose] polymerase 1 (Homo sapiens, UniProt P09874); details: dose 100.0 nM, time 30.0 min
SK-OV-3 [3] = test: Induction of ROS generation in human SKOV3 cells assessed as fold increase in ROS level at 2.5 uM incubated for 48 hrs by DCFH-DA staining based flow cytometry relative to control; type: functional
[4] = Acute toxicity in SPF Kunming mouse assessed as lethal dose administered orally as single dose and measured upto 14 days post drug administration; details: in vivo, po, time <=14 day
Summary of the method: (§1)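 Single oral dose groups at 0 (physiological saline blank, equal volume), 100, 500 and 1000 mg/kg. Mice housed with free access to water and food in stainless cages, 25 ± 1 °C, 12-h light/dark cycle. Survival, body weight and abnormalities recorded up to 14 days post-treatment.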

[5] = Subacute toxicity in SPF Kunming mouse assessed as change in kidney at 1000 mg/kg, po administered for 14 days by H and E staining based microscopic analysis; type: organism-based; details: in vivo, 336 h, time 14 day
Summary of the method: (§2)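 Twenty SPF Kunming mice (18 - 22 g), half male and half female, randomised into 2 groups of 5 males + 5 females. Treated group dosed orally at 1000 mg/kg once daily for 14 days. Death, clinical signs and body weight monitored. After 14 days: isoflurane anaesthesia, decapitation, tissues collected for H&E histology.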

[6] = Acute toxicity in SPF Kunming mouse assessed as change in body weight at 100 to 1000 mg/kg, po administered as single dose and measured upto 14 days post drug administration; type: organism-based; details: in vivo, 336 h, dose 100-1000 mg/kg, time <=14 day; summary of the method: as §1
[7] = Half-life in Sprague-Dawley rat at 2 mg/kg, iv by LC/MS/MS analysis; type: ADME, organism-based; details: in vivo
Summary of the method: (§3)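 Male Sprague-Dawley rats, 4 per group, dosed once orally at 10 mg/kg or intravenously at 2 mg/kg. Blood taken from the saphenous vein for plasma. Drug levels measured by LC-MS-MS, with parameters derived by noncompartmental analysis.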

SK-OV-3 [8] = test: Induction of cell cycle arrest in human SKOV3 cells assessed as reduction in cyclin B1 expression at 2.5 to 10 uM incubated for 48 hrs by western blot analysis; type: functional, cell-based; details: dose 2.5-10 µM
[9] = Oral bioavailability in Sprague-Dawley rat at 10 mg/kg by LC/MS/MS analysis; type: ADME, organism-based; details: in vivo; summary of the method: as §3
[10] = Subacute toxicity in SPF Kunming mouse assessed as change in liver at 1000 mg/kg, po administered for 14 days by H and E staining based microscopic analysis; type: organism-based; details: in vivo, 336 h, time 14 day; summary of the method: as §2
SK-OV-3 [11] = test: Antiproliferative activity against human SK-OV-3 cells assessed as cell growth inhibition incubated for 48 hrs by MTT assay; type: functional, cell-based; details: SK-OV-3, 48 h
Summary of the method: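 Cells seeded in 96-well plates and exposed to compounds for 48 h; viability read by MTT. Each experiment repeated three times. SK-OV-3 grown in McCOY's 5A, Bel-7402 and HL-7702 in RPMI-1640, HepG2 in DMEM, Caco-2 in MEM.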

SK-OV-3 [12] = test: Induction of autophagy in human SKOV3 cells assessed as increase in fluorescence intensity t 10 uM incubated for 48 hrs by immunofluorescence analysis; type: functional, cell-based
Summary of the method: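 SK-OV-3 cells on glass coverslips infected with Ad-mCherry-GFP-LC3B for 24 h. Cells then treated at 10 µM for 48 h, fixed in 4% paraformaldehyde and examined by fluorescence microscopy.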

[13] = target: T1, Poly [ADP-ribose] polymerase 1; test: Inhibition of PARP-1 in human SKOV3 cells assessed as intracellular poly-ADP ribose level at 2.5 to 10 uM incubated for 48 hrs by Western blot analysis; type: cell-based; details: SK-OV-3, dose 2.5-10 µM
Summary of the method: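 SK-OV-3 cells were grown in McCOY's 5A, seeded in 6-well plates and treated for 48 h. Lysate proteins were separated by 8-15 % SDS-PAGE and transferred to PVDF membranes. Membranes were blocked in 5 % nonfat milk, probed with primary antibody overnight at 4 °C and with HRP secondary antibody for 1 h at room temperature, then detected by enhanced chemiluminescence. Images are representative of 3 independent experiments.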

SK-OV-3 [14] = test: Antitumor activity against human SKOV3 cells xenografted in Balb/c nude mouse assessed as tumor growth inhibition at 50 mg/kg, po for 21 days and measured every third day; details: SK-OV-3, po, 504 h, read-out: INH
[15] = Cmax in Sprague-Dawley rat at 10 mg/kg, po by LC/MS/MS analysis; type: ADME, organism-based; set-up: route oral, dose 10 mg/kg; details: in vivo; summary of the method: as §3
SK-OV-3 [16] = test: Antitumor activity against human SKOV3 cells xenografted in Balb/c nude mouse assessed as increase in gamma-H2AX expression in tumor at 25 to 50 mg/kg, po for 21 days by immunohistochemistry analysis; type: functional, organism-based; details: dose 25-50 mg/kg, time 21.0 day
Summary of the method: (§4)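 SK-OV-3 xenografts in female BALB/c nude mice were dosed orally at 25 or 50 mg/kg in 0.5% CMC-Na for 21 days. Tumours were then snap-frozen in liquid nitrogen or fixed in 10% neutral-buffered formalin. Analysis used western blotting, H&E and immunohistochemistry on paraffin sections (Ki67, γ-H2AX).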

SK-OV-3 [17] = test: Induction of apoptosis in human SKOV3 cells at 2.5 to 10 uM incubated for 48 hrs by annexin V-FITC/PI based flow cytometric analysis; type: functional, cell-based; details: dose 2.5-10 µM
Summary of the method: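 SK-OV-3 cells treated 48 h, then harvested, stained with Annexin V/PI and analysed by flow cytometry.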

SK-OV-3 [18] = test: Induction of cell cycle arrest in human SKOV3 cells assessed as accumulation at G2/M phase incubated for 48 hrs by propidium iodide staining based flow cytometry analysis; type: functional
Summary of the method: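 SK-OV-3 cells in 6-well plates incubated 24 h, then treated 48 h. Cells harvested, fixed, stained with propidium iodide and analysed by flow cytometry.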

[19] = Toxicity in Balb/c nude mouse xenografted with human SKOV3 cells assessed as change in body weight at 50 mg/kg, po for 21 days and measured every third day; type: organism-based; details: in vivo, 504 h, time 21 day
Summary of the method: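 Female BALB/c nu/nu mice, 6-8 weeks old, kept under SPF conditions. Each received 5×10^6 SK-OV-3 cells s.c. At 80–120 mm3 tumour volume, mice were split into four groups (n=6). […] Caliper measurement every three days; volume = X × (Y2/2).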

[20] = Toxicity in Balb/c nude mouse xenografted with human SKOV3 cells assessed as histological changes in liver at 25 to 50 mg/kg, po for 21 days by H and E staining based microscopic analysis; type: organism-based; details: in vivo, 504 h, dose 25-50 mg/kg, time 21 day; summary of the method: as §4
[21] = target: T1, Poly [ADP-ribose] polymerase 1; test: Inhibition of PARP-1 in human SKOV3 cells assessed as increase in gammaH2AX expression level by immunofluorescence analysis; type: cell-based; details: SK-OV-3
SK-OV-3 [22] = test: Induction of autophagy in human SKOV3 cells assessed as increase in Beclin-1 protein level at 10 uM incubated for 48 hrs by western blot analysis; type: functional, cell-based
Summary of the method: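 SK-OV-3 cells in 6-well plates treated 48 h. Lysates separated by 8-15% SDS-PAGE and transferred to PVDF. Membranes blocked in 5% milk and probed overnight at 4 °C with LC3 or Beclin 1 antibodies. HRP secondary applied 1 h at room temperature; detection by ECL.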

T1 sequence (P09874 whole entry): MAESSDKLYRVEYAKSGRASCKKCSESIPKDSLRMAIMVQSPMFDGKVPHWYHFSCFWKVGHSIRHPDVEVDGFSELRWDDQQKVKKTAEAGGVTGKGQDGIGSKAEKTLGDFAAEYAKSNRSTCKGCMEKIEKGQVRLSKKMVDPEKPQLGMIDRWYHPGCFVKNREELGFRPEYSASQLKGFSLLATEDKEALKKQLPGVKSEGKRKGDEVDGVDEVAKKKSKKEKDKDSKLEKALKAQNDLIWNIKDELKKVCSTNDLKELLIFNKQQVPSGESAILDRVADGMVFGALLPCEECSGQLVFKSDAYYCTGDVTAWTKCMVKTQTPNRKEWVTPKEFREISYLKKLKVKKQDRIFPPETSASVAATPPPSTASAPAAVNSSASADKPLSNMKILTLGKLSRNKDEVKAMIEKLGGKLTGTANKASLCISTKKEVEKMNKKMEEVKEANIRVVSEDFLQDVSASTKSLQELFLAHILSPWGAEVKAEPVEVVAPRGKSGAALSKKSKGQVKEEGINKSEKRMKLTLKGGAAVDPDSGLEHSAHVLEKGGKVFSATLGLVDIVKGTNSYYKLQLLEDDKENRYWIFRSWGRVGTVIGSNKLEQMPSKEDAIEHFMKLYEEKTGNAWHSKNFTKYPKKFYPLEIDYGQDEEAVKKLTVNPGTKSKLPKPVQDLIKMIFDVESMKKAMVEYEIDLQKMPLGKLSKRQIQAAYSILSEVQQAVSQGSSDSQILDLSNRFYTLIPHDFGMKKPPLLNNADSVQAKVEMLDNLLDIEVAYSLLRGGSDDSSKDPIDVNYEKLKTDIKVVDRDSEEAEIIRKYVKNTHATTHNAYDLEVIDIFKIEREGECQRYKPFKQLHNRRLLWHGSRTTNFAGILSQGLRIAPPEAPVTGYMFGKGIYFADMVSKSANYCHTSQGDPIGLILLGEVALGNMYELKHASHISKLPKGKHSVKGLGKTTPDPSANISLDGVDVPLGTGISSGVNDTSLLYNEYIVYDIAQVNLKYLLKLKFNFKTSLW

With COc1cc(/C=N/NC(N)=S)c(Br)c(Br)c1OC the inhibition at 48 h, 20 µM [1] was 89.9%, the inhibition [2] was 84.6% and the “fold change (FC)” value (SK-OV-3 [3]) was 1.76. For the same compound, the LD50 at 336 h [4] was 1000 mg/kg, the Activity [5] was “Non-Toxic” and the Activity [6] was “Non-Toxic”. The half-life [7] was 47.4 min, the Activity (SK-OV-3 [8]) was “Active” and the F [9] was 47.3%. The Activity [10] was “Non-Toxic”, the IC50 (SK-OV-3 [11]) was 2390 nM and the Activity (SK-OV-3 [12]) was “Active”. The inhibition [13] was “Active”, the inhibition in vivo at 50 mg/kg (SK-OV-3 [14]) was 58.7% and the Cmax [15] was 19.9 nM. For the same compound, the Activity (SK-OV-3 [16]) was “Active”, the Activity (SK-OV-3 [17]) was “Active” and the Activity (SK-OV-3 [18]) was “Dose-dependent effect”. The Activity [19] was “Non-Toxic”, the Activity [20] was “Non-Toxic” and the inhibition [21] was “Active”. For the same compound, the Activity (SK-OV-3 [22]) was “Active”.
